For one assay, the target named is Melanocortin receptor 3 (Mus musculus, UniProt P33033). The experiment in a line: Effective concentration for mouse Melanocortin-3 receptor. The method, boiled down: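 HEK-293 cells stably expressing the mouse receptor (G418 selection), transiently transfected with a CRE/β-galactosidase reporter. Forskolin (10^-4 M) served as the control. After lysis, ONPG was added at 37° and OD405 was read. Signals were normalized to protein content and forskolin; EC50 came from a nonlinear least-squares fit, duplicate or more independent experiments in quadruplicate.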
Melanocortin receptor 3, sequence (P33033 whole entry): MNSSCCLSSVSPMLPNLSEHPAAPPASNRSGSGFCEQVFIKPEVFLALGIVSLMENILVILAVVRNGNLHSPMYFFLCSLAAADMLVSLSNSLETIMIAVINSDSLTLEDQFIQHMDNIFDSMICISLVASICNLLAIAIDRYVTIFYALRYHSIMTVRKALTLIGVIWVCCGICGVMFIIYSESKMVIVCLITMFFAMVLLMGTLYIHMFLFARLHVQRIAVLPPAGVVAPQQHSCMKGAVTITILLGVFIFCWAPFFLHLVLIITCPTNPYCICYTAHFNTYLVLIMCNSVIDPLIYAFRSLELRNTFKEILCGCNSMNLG

For a further assay, the species on record is Mus musculus. As to the kind of experiment: Relative effective concentration for Melanocortin-3 and Melanocortin-4 receptors.

Usually EC50 stands for the midpoint of the concentration-response curve. Low values mean greater potency, high ones weaker potency. On Melanocortin receptor 3, `C[C@@H]1NC(=O)[C@H](CC(N)=O)NC(=O)[C@H](Cc2c[nH]c3ccccc23)NC(=O)[C@H](CCCN=C(N)N)NC(=O)[C@@H](Cc2ccccc2)NC(=O)[C@H](Cc2c[nH]cn2)NC(=O)[C@@H](NC(=O)[C@@H](N)Cc2ccc(O)cc2)CC(=O)N([C@@H](Cc2ccc(O)cc2)C(N)=O)[C@@](C)(C(=O)O)NC(=O)[C@@H](Cc2ccccc2)NC1=O` had an EC50 of 14 nM. In addition, the Selectivity ratio in the assay listed under Mus musculus is 21.
For `C[C@@H]1NC(=O)[C@H](CC(N)=O)NC(=O)[C@H](Cc2c[nH]c3ccccc23)NC(=O)[C@H](CCCN=C(N)N)NC(=O)[C@@H](Cc2ccc(-c3ccccc3)cc2)NC(=O)[C@H](Cc2c[nH]cn2)NC(=O)[C@@H](NC(=O)[C@@H](N)Cc2ccc(O)cc2)CC(=O)N([C@@H](Cc2ccc(O)cc2)C(N)=O)[C@@](C)(C(=O)O)NC(=O)[C@H](Cc2ccccc2)NC1=O` the same measures were 33 nM and 58.
Take `C[C@@H]1NC(=O)[C@H](CC(N)=O)NC(=O)[C@H](Cc2ccc(-c3ccccc3)cc2)NC(=O)[C@H](CCCN=C(N)N)NC(=O)[C@@H](Cc2ccccc2)NC(=O)[C@H](Cc2c[nH]cn2)NC(=O)[C@@H](NC(=O)[C@@H](N)Cc2ccc(O)cc2)CC(=O)N([C@@H](Cc2ccc(O)cc2)C(N)=O)[C@@](C)(C(=O)O)NC(=O)[C@H](Cc2ccccc2)NC1=O`: on Melanocortin receptor 3, the EC50 was determined as 450 nM. In addition, the Selectivity ratio in the assay filed under Mus musculus stood at 11.
Take `C[C@@H]1NC(=O)[C@H](CC(N)=O)NC(=O)[C@H](Cc2c[nH]c3ccccc23)NC(=O)[C@@H]2CCCN2C(=O)[C@@H](Cc2ccccc2)NC(=O)[C@H](Cc2c[nH]cn2)NC(=O)[C@@H](NC(=O)[C@@H](N)Cc2ccc(O)cc2)CC(=O)N([C@@H](Cc2ccc(O)cc2)C(N)=O)[C@@](C)(C(=O)O)NC(=O)[C@H](Cc2ccccc2)NC1=O`: the EC50 at Melanocortin receptor 3 was determined as 17300 nM.
`C[C@@H]1NC(=O)[C@H](CC(N)=O)NC(=O)[C@H](Cc2c[nH]c3ccccc23)NC(=O)[C@H](CCCN=C(N)N)NC(=O)[C@@H](Cc2cccc3ccccc23)NC(=O)[C@H](Cc2c[nH]cn2)NC(=O)[C@@H](NC(=O)[C@@H](N)Cc2ccc(O)cc2)CC(=O)N([C@@H](Cc2ccc(O)cc2)C(N)=O)[C@@](C)(C(=O)O)NC(=O)[C@H](Cc2ccccc2)NC1=O` showed an EC50 at Melanocortin receptor 3 of 320 nM. Besides, in the assay listed under Mus musculus, the Selectivity ratio stood at 560.
At Melanocortin receptor 3, `C[C@@H]1NC(=O)[C@H](CC(N)=O)NC(=O)[C@H](Cc2c[nH]c3ccccc23)NC(=O)[C@H](CCCN=C(N)N)NC(=O)[C@@H]2CCCN2C(=O)[C@H](Cc2c[nH]cn2)NC(=O)[C@@H](NC(=O)[C@@H](N)Cc2ccc(O)cc2)CC(=O)N([C@@H](Cc2ccc(O)cc2)C(N)=O)[C@@](C)(C(=O)O)NC(=O)[C@H](Cc2ccccc2)NC1=O` yielded an EC50 of 13200 nM.
Same read-out and setting: for `C[C@@H]1NC(=O)[C@H](CC(N)=O)NC(=O)[C@H](Cc2c[nH]c3ccccc23)NC(=O)[C@H](CCCN=C(N)N)NC(=O)[C@@H](Cc2ccccc2)NC(=O)[C@H](Cc2c[nH]cn2)NC(=O)[C@@H](NC(=O)[C@@H](N)Cc2ccc(O)cc2)CC(=O)N([C@@H](Cc2ccc(O)cc2)C(N)=O)[C@@](C)(C(=O)O)NC(=O)[C@H](Cc2ccccc2)NC1=O` the value was 0.97 nM; for `C[C@@H]1NC(=O)[C@H](CC(N)=O)NC(=O)[C@@H]2CCCN2C(=O)[C@H](CCCN=C(N)N)NC(=O)[C@@H](Cc2ccccc2)NC(=O)[C@H](Cc2c[nH]cn2)NC(=O)[C@@H](NC(=O)[C@@H](N)Cc2ccc(O)cc2)CC(=O)N([C@@H](Cc2ccc(O)cc2)C(N)=O)[C@@](C)(C(=O)O)NC(=O)[C@H](Cc2ccccc2)NC1=O`, 39200 nM.
The same measure, in the same setting: for `C[C@@H]1NC(=O)[C@H](CC(N)=O)NC(=O)[C@H](Cc2c[nH]c3ccccc23)NC(=O)[C@H](CCCCN)NC(=O)[C@@H](Cc2ccccc2)NC(=O)[C@H](Cc2c[nH]cn2)NC(=O)[C@@H](NC(=O)[C@@H](N)Cc2ccc(O)cc2)CC(=O)N([C@@H](Cc2ccc(O)cc2)C(N)=O)[C@@](C)(C(=O)O)NC(=O)[C@H](Cc2ccccc2)NC1=O` the value was 30800 nM.

For the origin of these results see ChEMBL document CHEMBL1143614, “Structure-activity relationships of the unique and potent agouti-related protein (AGRP)-melanocortin chimeric Tyr-c[beta-Asp-His-DPhe-Arg-Trp-Asn-Ala-Phe-Dpr]-Tyr-NH2 peptide template” (J Med Chem, 2005).
